From PubChem BioAssay
Only some compounds are listed: those with a hit (about 1.8% of all), similar ones and a draw of the others.
NPY Y2 blocker = NPY-Y2 (human) receptor antagonism; AID 793; inhibition, % at 2.7 µM; NPY-Y2 expressing cells, antagonist mode; actives 0.99% (n = 140,000); in the data active = inhibition above about 17%;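 note: 0% = vehicle with agonist challenge and 100% = reference antagonist with challenge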
NPY-Y1 antag = blocks the human neuropeptide Y Y1 receptor. HEK293-CNG Y1 cells, membrane potential fluorescence; NPY at EC95, then isoproterenol. inhibition, % at 3.6 µM. actives 1% (n = 200,000). AID 1040;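 active = inhibition above the campaign mean inhibition of all tested compounds plus 3 SD, cut at about 20% in these data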;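 note: 0% = DMSO wells given NPY plus isoproterenol and 100% = isoproterenol alone without NPY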
Target sequence (P25929 whole entry, looked up): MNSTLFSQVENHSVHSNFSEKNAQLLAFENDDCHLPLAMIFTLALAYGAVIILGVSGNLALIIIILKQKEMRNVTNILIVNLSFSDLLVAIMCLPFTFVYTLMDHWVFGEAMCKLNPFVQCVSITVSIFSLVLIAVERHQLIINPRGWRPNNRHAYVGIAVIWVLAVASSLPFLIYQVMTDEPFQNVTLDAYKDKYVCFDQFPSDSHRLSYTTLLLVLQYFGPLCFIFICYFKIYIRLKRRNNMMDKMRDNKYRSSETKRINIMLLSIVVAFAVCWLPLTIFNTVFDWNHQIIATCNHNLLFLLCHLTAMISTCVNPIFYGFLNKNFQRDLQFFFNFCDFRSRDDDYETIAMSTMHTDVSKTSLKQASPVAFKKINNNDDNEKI
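Material: HEK293 cells with Y1 receptor plus CNG channel; times: compound incubation 1 h at room temperature, readout 45 min post-stimulation; signal: fluorescence, membrane potential probe; read-out basis: fluorescence ratio normalized to % inhibition between controls; benchmarks: full-block control isoproterenol-only wells, zero-block control NPY plus isoproterenol wells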
NPY-Y2 PAM-ag = human NPY-Y2 potentiation or agonism, primary screen | P49146 | cells expressing NPY-Y2, potentiator/agonist read-out | activation, % at 3.6 µM | actives 0.45% (n = 220,000) | AID 1359; in the data active = activation above about 27%;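 note: cells stimulated with NPY near EC25 plus isoproterenol at EC100; 0% = vehicle plus submaximal agonist and 100% = vehicle plus saturating agonist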
NPY1 pot ag = human NPY-Y1 potentiation or agonism, primary screen. activation, % at 3.6 µM. NPY-Y1 expressing cells, potentiator/agonist activation. AID 1304. actives 0.37% (n = 220,000). P25929; in the data active = activation above about 33%, passing the limit was not always enough;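 note: cells stimulated with NPY at EC10 then isoproterenol at EC100; 0% = low agonist plus stimulus and 100% = saturating agonist plus stimulus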
NPY-Y2 pot conf = confirmation of human NPY-Y2 receptor potentiators or agonists; actives 20% (n = 450); cell-based NPY-Y2 potentiator/agonist assay; activation, % at 3.6 µM; AID 1539; shares compounds with NPY-Y2 PAM-ag; in the data active = activation above about 33%
NPY-Y1 potentiator = NPY-Y1 potentiation or agonism as NPY-Y2 counter-screen. actives 20% (n = 450). activation, % at 3.6 µM. shares compounds with NPY-Y2 PAM-ag. Y1 HEK293-CNG cells, membrane potential fluorescence; in the data active = activation above about 45%;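 note: cells stimulated with submaximal NPY then isoproterenol with phosphodiesterase inhibitor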
NPY-Y1 agonist 2 = human NPY-Y1 agonism as NPY-Y2 potentiator counter-screen. shares compounds with NPY-Y2 PAM-ag. HEK293 Y1-CNGC, membrane potential fluorescence. activation, % at 3.6 µM. actives 37% (n = 450);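 active = activation above the mean of DMSO-only control wells plus 3 SD, cut at about 18% in these data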;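 note: cells stimulated with 1 µM isoproterenol plus the PDE inhibitor Ro 20-1724; 0% = isoproterenol with DMSO and no NPY and 100% = 40 nM NPY; Y1 agonists lower the membrane potential dye signal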
CNGC inh = blocks CNG channel activity, counter-screen for NPY-Y2 potentiators | shares compounds with NPY-Y2 PAM-ag | HEK293-CNG parental, isoproterenol cAMP, membrane potential fluorescence | inhibition, % at 3.6 µM | actives 32% (n = 450);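 active = inhibition above the control-well mean plus 3 SD of those wells, cut at about 22% in these data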;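 note: 0% = DMSO with isoproterenol and 100% = DMSO without isoproterenol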
Y2 agonist ctr = counter-screen for NPY-Y2 potentiators: agonists of human NPY-Y2. AID 1710. shares compounds with NPY-Y2 PAM-ag. HEK293 Y2/CNGC cells, membrane potential fluorescence, agonist mode. activation, % at 3.6 µM. actives 56% (n = 450);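 active = activation above the mean of solvent-only control wells plus 3 SD, cut at about 10% in these data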;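 note: cells stimulated by isoproterenol with no NPY added so direct agonism is tested; 0% = DMSO with isoproterenol alone and 100% = NPY at EC100 plus isoproterenol; agonism lowers probe fluorescence through less cAMP and CNG channel opening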
Numbers without * were called inactive; · = not tested or not shown.

SMILES	NPY Y2 blocker	NPY-Y1 antag	NPY-Y2 PAM-ag	NPY1 pot ag	NPY-Y2 pot conf	NPY-Y1 potentiator	NPY-Y1 agonist 2	CNGC inh	Y2 agonist ctr
CC(C)C(=O)Nc1ccc(N2CCN(c3ccc(F)cc3)CC2)cc1	·	16	31*	-2	1	13	3	4	-3
O=S(=O)(c1ccccc1)N1CCC(O)(CSc2ccc(Cl)cc2)CC1	3	9	34*	-14	-13	-56	12	-16	5
NNC(=O)Cc1cn(-c2ncc(C(F)(F)F)cc2Cl)c2ccccc12	-1	2	-3	-5	·	·	·	·	·
Cc1ccc(NS(=O)(=O)c2cc([N+](=O)[O-])ccc2NNC(=S)Nc2cccc(Cl)c2)c(C)c1	-7	-11	31*	38	76*	97*	79*	62*	75*
O=C(c1ccc(CNS(=O)(=O)c2ccccc2)cc1)N1CCN(Cc2ccccc2)CC1	2	-7	27*	32	-5	-9	-15	1	-1
CNC(=O)CCc1[nH]c2ccccc2c1Sc1ccccc1	-1	2	26*	6	12	21	14	14	23*
O=[N+]([O-])c1cc(C(F)(F)F)cc([N+](=O)[O-])c1NCCNC(=S)Nc1ccc(Cl)c(Cl)c1	·	·	102*	2	34*	24	18*	20	47*
COc1ccc(CC(=O)NC(C)c2nnc(SCC(=O)Nc3ccccc3)n2C)cc1 (stereo unspecified)	·	-4	-6	3	·	·	·	·	·
COC(=O)c1ccc(NC(=O)CSc2nnc(C(C)NC(=O)c3ccccc3Cl)n2C)cc1 (stereo unspecified)	-4	-1	37*	33	10	16	17	10	28*
Cc1ccc(NS(=O)(=O)c2cc([N+](=O)[O-])ccc2NNC(=S)Nc2cc(C)ccc2C)c(C)c1	-6	-6	11	16	·	·	·	·	·
O=C(Nc1ccc(F)cc1)NC1CCCCC1	1	2	99*	-11	-5	-3	-6	-8	-11
O=S(=O)(c1ccc(Cl)cc1)N1CCC(O)(CN2CCN(Cc3ccccc3)CC2)CC1	·	2	-2	3	·	·	·	·	·
COc1cc2nc(NCC3CCCO3)n3nc(-c4cccnc4)nc3c2cc1OC (stereo unspecified)	-2	3	65*	15	-1	8	1	4	9
O=C(N/N=C/c1ccc(Cl)c([N+](=O)[O-])c1)c1cc(-c2ccc3c4c(cccc24)CC3)n[nH]1	·	·	45*	36	15	25	18*	12	23*
Cn1c(SCC(=O)NCCc2ccc(S(N)(=O)=O)cc2)nc2ccccc2c1=O	·	-4	-7	-7	·	·	·	·	·
C/C(N)=C(/C#N)C(=O)CSc1nn(-c2ccc(Cl)cc2)c(=S)s1	·	-7	35*	10	21	25	10	0	10.0*
O=C(N/N=C/c1cccc([N+](=O)[O-])c1)c1cc(-c2ccc3c4c(cccc24)CC3)n[nH]1	0	-5	24	2	·	·	·	·	·
CN1C/C(=N\S(=O)(=O)c2ccccc2)N(C)C1=O	-1	10	101*	39	-2	6	-1	1	0
CCN(CC)CCCNc1nc2cc(OC)c(OC)cc2c2nc(-c3cccnc3)nn12	4	-1	-18	-14	·	·	·	·	·
Cc1cc(C)cc(NC(=O)COC(=O)c2n[nH]c3ccccc23)c1	·	1	8	-7	·	·	·	·	·
Cn1c(=O)n(C)c2cc(NS(=O)(=O)c3ccc(Br)s3)ccc21	·	-5	-18	2	·	·	·	·	·
O=C(/C=C/c1cn(-c2ccccc2)nc1-c1cccnc1)N1CCCC1	·	-2	28*	20	12	22	12	4	15*
Cc1[nH]c2ccccc2c1SCC(=O)O	3	5	5	-4	·	·	·	·	·
C#CCSc1ncc(S(=O)(=O)c2ccccc2)c(=O)[nH]1	·	4	-5	2	·	·	·	·	·
